NR2E3 ag-1 – activates human photoreceptor nuclear receptor NR2E3. AID 2300. inhibition of corepressor binding, % at 4.78 µM. actives 0.12% (n = 320,000). GST-NR2E3/biotin-RetCOR TR-FRET, 1536-well. Q9Y5X4;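 active = percent inhibition above the cutoff of mean plus 3 SD of all tested compounds, set per screening campaign, cut at about 20% in these data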;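 note: 0% = DMSO wells and 100% = biotin wells as full block of FRET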
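Material: NR2E3–RetCOR corepressor complex / Amount: 1.35 nM GST-NR2E3 / Medium: Tris pH 7.5 / Compound: single nominal compound dose of 4.8 µM / Incubation: 5 h at 4 °C / Technique: TR-FRET, Eu(K)-anti-GST donor, streptavidin-D2 acceptor, ex 340, em 617/671 nm / Read-out basis: percent loss of FRET ratio relative to control wells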
NR2F2 inh – inhibitors of human COUP-TFII (NR2F2). actives 0.7% (n = 370,000). AID 686940. HEK293T NGFI-A luciferase reporter, luminescence. inhibition, % at 8.6 µM;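 active = inhibition above a per-plate cutoff, mean inhibition of test wells between control levels plus 3 SD, cut at about 38% in these data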;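 note: cells cotransfected with COUP-TFII expression vector driving the NGFI-A reporter; 0% = median of COUP-TF2 test wells and 100% = reporter-only cells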
Target sequence (P24468 whole entry, looked up): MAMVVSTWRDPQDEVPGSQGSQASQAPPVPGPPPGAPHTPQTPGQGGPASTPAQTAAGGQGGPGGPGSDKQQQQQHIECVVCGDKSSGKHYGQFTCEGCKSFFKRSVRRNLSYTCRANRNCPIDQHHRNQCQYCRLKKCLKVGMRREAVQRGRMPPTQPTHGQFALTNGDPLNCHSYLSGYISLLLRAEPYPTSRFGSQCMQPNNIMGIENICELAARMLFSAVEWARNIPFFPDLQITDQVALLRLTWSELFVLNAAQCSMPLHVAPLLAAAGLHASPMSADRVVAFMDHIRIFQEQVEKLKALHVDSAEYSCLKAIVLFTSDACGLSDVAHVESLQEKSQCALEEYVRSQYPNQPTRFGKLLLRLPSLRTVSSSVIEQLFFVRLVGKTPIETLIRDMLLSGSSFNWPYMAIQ
SMARCA2 act – activators of SMARCA2 function; MG213 cells, MMTV-luciferase reporter, dexamethasone, overnight; activation, % at 9.1 µM; actives 1% (n = 370,000); in the data active = activation above about 7.8%;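 note: 0% = vehicle wells and 100% = reference activator wells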
NR2E3 ag-2 – activates human NR2E3 receptor; actives 0.35% (n = 360,000); AID 602229; inhibition of corepressor binding, % at 3.98 µM; Q9Y5X4; CHO-S Gal4-NCOR/VP16-NR2E3 two-hybrid, luciferase;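 active = inhibition above the mean of all tested compounds plus 3 SD, cut at about 70% in these data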;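 note: 0% = DMSO with NR2E3 transfected cells and 100% = cells lacking NR2E3 construct; higher means lower luciferase signal from less NR2E3 corepressor binding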
GalR3 antag – antagonists of human GalR3 | actives 0.44% (n = 360,000) | HEK293 GalR3-CNG cAMP membrane potential fluorescence; galR3 body fused to GalR1 C-terminus | O60755 | inhibition, % at 3 µM;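 active = inhibition above the screen-wide average plus 3 SD, cut at about 13% in these data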;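 note: forskolin and galanin both at EC90 stimulate the cells; cAMP rise reported by CNG channel membrane potential dye signal; 0% = forskolin plus galanin with DMSO and 100% = forskolin alone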
GalR3 antag conf – GalR3 (human) antagonism, confirmation | shares compounds with GalR3 antag | HEK293 GalR3 CNG cAMP biosensor, membrane potential fluorescence; galR3 fused to GalR1 carboxy tail; challenged with forskolin and galanin at EC90 | inhibition, % at 3 µM | actives 59% (n = 1,600) | AID 652245;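 active = inhibition above the primary screen's cutoff, the mean inhibition of all screened compounds plus 3 SD, cut at about 13% in these data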;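 note: 0% = forskolin plus galanin and 100% = forskolin alone with DMSO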
HEK-CNG parental – counter-screen for GalR3 antagonists: nonspecific agonists in parental HEK-CNG cells; shares compounds with GalR3 antag; HEK293-CNG parental cells, cAMP membrane potential fluorescence; normalised: DMSO wells 0%, forskolin wells 100%; activation, % at 3 µM; actives 10% (n = 1,600); in the data active = activation above about 1.3%
Starred values were filed as active, the others as inactive; · = not tested or not shown. A selection: hits, their analogues and other compounds. The true share with any hit is near 2.2%.

SMILES | NR2E3 ag-1 | NR2F2 inh | SMARCA2 act | NR2E3 ag-2 | GalR3 antag | GalR3 antag conf | HEK-CNG parental
CCCNC(=O)c1n[nH]c(=O)c2ccccc12 | 1 | -1 | 1 | -18 | 0 | · | ·
COCCN1Cc2cc(C(=O)OC)c3c(c2C1=O)c1cc(OC)ccc1n3S(=O)(=O)c1ccc(C)cc1 | · | 1 | -4 | · | -7 | · | ·
COc1ccc(/C=C(/NC(=O)c2ccccc2)C(=O)NC2CCS(=O)(=O)C2)cc1 (centres undefined) | -4 | 1 | 0 | -6 | · | 1 | 0
O=C1NC(=O)C(c2ccccc2[N+](=O)[O-])=C1Nc1ccc(O)c(Cl)c1 | 1 | 7 | -1 | -19 | 13* | 1 | 0
CCOc1ccccc1OCC(=O)N/N=C(\C)Cc1ccc(OC)cc1 | 3 | -48 | -4 | 13 | 22* | -2 | 1
O=C(Nc1ccc2ncccc2c1)c1cc(-c2ccc(Cl)cc2)nc2ccccc12 | · | -5 | -2 | · | · | · | ·
Clc1cccc(C[n+]2cc(-c3ccccc3)n3c2CCC3)c1 | 4 | -2 | -5 | -6 | 3 | · | ·
N#C/C(=C/c1cn(-c2ccccc2)nc1-c1cccc(S(=O)(=O)N2CCCC2)c1)C(=O)NCc1ccco1 | 3 | 28 | -3 | -18 | 14* | 23* | 1
Cc1ccc(C2=CCN(C)C(=O)N2c2ccc([N+](=O)[O-])cc2)cc1 | · | 12 | -4 | · | · | · | ·
COc1ccc(CC2(CO)CCN(Cc3cccc(OC)c3OC)CC2)cc1 | 0 | -23 | -2 | -5 | 26* | 2 | 2.1*
C=C(C)c1sc(-c2ccccc2)nc1C | 1 | -6 | 1 | · | -7 | · | ·
CC(C)CNc1cccc2c1S(=O)(=O)N(Cc1cn(Cc3cccc(C(F)(F)F)c3)nn1)Cc1ccccc1O2 | · | 14 | 2 | · | · | · | ·
COc1ccc(CCC(=O)Nc2ccc(OC)c(S(=O)(=O)N3CCCCC3)c2)cc1OC | 1 | 18 | -3 | -24 | -3 | · | ·
NS(=O)(=O)c1ccc(O)c(NC(=O)c2ccc([N+](=O)[O-])cc2)c1 | -4 | -6 | 0 | -28 | 20* | 4 | 0
Cc1ccc(S(=O)(=O)N2CCOCC2)cc1C(=O)N1CCN(S(=O)(=O)c2cccs2)CC1 | 1 | -4 | -6 | -3 | 13* | 0 | 0
Cc1ccccc1C(=O)Nc1cccc(NC(=O)c2ccccc2[N+](=O)[O-])c1 | 0 | 2 | 1 | -47 | -4 | · | ·
CN(C)c1ccc(/C=N/NC(=O)c2ccco2)cc1 | -11 | -42 | 5 | -97 | -1 | · | ·
CCOC(=O)[C@]12CCCCC/C=C\1N(Cc1ccc(OC)cc1)C(=O)[C@H]2CC(=O)N1CCC(c2ccccc2)CC1 | · | 13 | -2 | · | · | · | ·
CC(C(=O)N1CCc2ccccc2C1)N(c1ccccc1)S(C)(=O)=O (centres undefined) | -2 | 2 | -3 | -15 | -10 | · | ·
C[C@H](NCCc1ccc(O)cc1)[C@H](O)c1ccc(O)cc1 | 3 | -57 | -2 | -17 | 39* | 62* | 1
COc1ccc(-c2nc3cc(NC(=O)Cc4ccc(OC)c(OC)c4)ccc3o2)cc1 | -1 | 28 | -6 | 11 | 38* | 11 | 0
CCCCCN(C(=O)Cc1c(C)n(CCCCC)c2ccccc12)c1ccc(Oc2cccnc2)c(C)c1 | · | 18 | 3 | · | -5 | · | ·
CS(=O)(=O)c1ncc(Cl)c(C(=O)Nc2ccc3ccccc3c2)n1 | · | -18 | -14 | 20 | 20* | -2 | 0
COc1cc(/C=C2\SC(c3ccc(C)cc3)=NC2=O)ccc1O | 3 | -16 | -1 | -3 | 17* | 5 | 0
COCCCN1C(=O)[C@H](CC(=O)NCCCCc2ccccc2)[C@]2(C(=O)OC)CCCCC=C12 | · | 2 | 0 | · | · | · | ·
SMILES | NR2E3 ag-1 | NR2F2 inh | SMARCA2 act | NR2E3 ag-2 | GalR3 antag | GalR3 antag conf | HEK-CNG parental
O=C(CSc1nc2ccccc2c(=O)n1-c1ccc(F)cc1)Nc1cc(S(=O)(=O)N2CCOCC2)ccc1Cl | -1 | -3 | -3 | -11 | 3 | · | ·
CCOc1ccc(Oc2c(Cl)c(Br)nn(Cc3cccc4ccccc34)c2=O)cc1 | · | 3 | -2 | · | · | · | ·
CN(Cc1ccccn1)C(=O)c1cc(COc2ccc(F)c(F)c2)on1 | · | -40 | 2 | -114 | -8 | · | ·
COC(=O)c1cc(-c2cccc(C#N)c2)c(=O)n2c1CCC2 | · | 3 | -3 | · | · | · | ·
CCC(CC)NC(=O)O[C@H]1CC[C@@]23CCCN2C(=O)CCC[C@H]3[C@H]1C | · | 17 | · | · | · | · | ·
COc1ccc2c(c1)OC(=O)CC2c1cc(OC)c(OC)c(OC)c1 (centres undefined) | · | 0 | -1 | -26 | 13* | 4 | 0
OCC1OC(n2cnc3c(NC4CCCCC4)ncnc32)C(O)C1O (centres undefined) | 0 | -51 | 1 | -7 | 36* | 49* | 0
COc1cccc2[nH]c3c(N4CCCC(C)C4)ncnc3c12 (centres undefined) | -10 | -17 | 0 | -75 | 84* | 94* | 1
CN(CCCNC(=O)c1cn(C)c2ccc(S(=O)(=O)N(C)C)cc2c1=O)c1ccccc1 | 6 | 1 | 1 | -17 | 20* | 6 | 1
O=C(O)c1nn(CCSc2ccccc2F)c(=O)c2ccccc12 | 2 | -15 | 0 | -26 | 27* | 9 | 0
Cc1ccccc1C(=O)NC1CCCCN(Cc2ccc(Cl)cc2)C1=O (centres undefined) | · | -12 | -2 | · | · | · | ·
CC(=O)Nc1ccc(OCC(O)Cn2c3ccccc3c3ccccc32)c(C)c1 (centres undefined) | 1 | 29 | -3 | -33 | 15* | 41* | -2
COC(=O)[C@]12C[C@H](CC(=O)NCCc3ccccc3OC)C(=O)N(Cc3ccco3)C1=C[C@H](COCc1ccccc1)O[C@@H]2C | · | 4 | -1 | · | · | · | ·
CCCC[C@H]1C2CC(OC(=O)Nc3cccc(Br)c3)C(C2)[C@H]2CCCCN21 (some centres undefined) | · | -9 | 0 | · | · | · | ·
CC(=O)N1CCC2(CC1)C(C#N)=C(N)Oc1n[nH]c(C(F)(F)F)c12 | -2 | 1 | 0 | 9 | · | 6 | 0
O=C(Cn1nnc(-c2ccccc2F)n1)Nc1ccc(Cl)cc1 | · | 9 | 1 | · | · | · | ·

Bioassay records from PubChem.
